Laboratory results taken from ChEMBL document CHEMBL5154720, “In silico screening-based discovery of novel covalent inhibitors of the SARS-CoV-2 3CL protease” (Eur J Med Chem, 2022).

Assays:
[1] = target: Replicase polyprotein 1ab (Severe acute respiratory syndrome coronavirus 2) (UniProt P0DTD1); assay: Inhibition of SARS-CoV-2 3CL protease using MCA-AVLQSGFR-Lys(Dnp)-Lys-NH2 fluorogenic peptide as substrate incubated for 30 mins at 50 uM and measured by FRET assay relative to control
Summary of the method: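 Recombinant SUMO-tag-cleaved 3CLpro (E. coli BL21(DE3), Ni-NTA, Q-Sepharose, size exclusion), 50 nM final, preincubated 30 min with compound in 50 mM Tris pH 7.3, 1 mM EDTA; reaction started with 20 μM final FRET substrate. Fluorescence 320/405 nm read every 30 s for 5 min; initial velocity relative to DMSO control. Mean ± SD of three independent experiments.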

[2] = target: Replicase polyprotein 1ab (Severe acute respiratory syndrome coronavirus 2, UniProt P0DTD1); assay: Inhibition of SARS-CoV-2 3CL protease using MCA-AVLQSGFR-Lys(Dnp)-Lys-NH2 fluorogenic peptide as substrate incubated for 30 mins and measured by FRET assay

O=C(/C=C/c1cn(CC(O)CN2CCOCC2)c2ccccc12)c1cccs1 (stereo unspecified)
inhibition [1]: 22.3%

NS(=O)(=O)c1ccc(NC(=O)C(=O)c2ccc[nH]2)cc1
inhibition [1]: 31.4%

Cc1cccc(C)c1NC(=O)CSc1nc2c(cc1C#N)C(=O)CCC2
inhibition [1]: 15.2%

CC1=C(C#N)C(=O)N(CCCO)C(=O)/C1=N\Nc1ccc(Br)cc1C(=O)O
IC50 [2]: 19.1 µM | inhibition [1]: 65.5%

Cn1c(CN2CCC(C(N)=O)CC2)c(C#N)c2ccccc21
inhibition [1]: 24.1%

O=C(CC1C(=O)NCCN1C(=O)CCl)Nc1cccc(Cl)c1 (stereo unspecified)
IC50 [2]: 8.5 µM | inhibition [1]: 87.6%

CN(C(=O)CN1CC(C=O)c2ccccc21)c1ccccc1 (stereo unspecified)
inhibition [1]: 32.6%

NC(=O)CN1C(=O)C(O)(CC(=O)/C=C\c2ccc3c(c2)OCO3)c2ccccc21 (stereo unspecified)
IC50 [2]: 36.1 µM | inhibition [1]: 55.2%
